ABHD5 PLIN5 PPI: ABHD5-PLIN5 protein interaction inhibition | 0.78% of 360,000 active | Q00G26+Q8WTS1 | inhibition, % at 4 µM | Split G. princeps luciferase complementation, luminescence, 4 h | AID 602281;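 active = inhibition above the mean inhibition across every tested compound plus 3 SD, cut at about 22% in these data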
PRMT1 inh: blocks human protein arginine methyltransferase 1. 1.3% of 370,000 active. recombinant PRMT1, activity-based probe fluorescence polarization. inhibition, % at 2.79 µM. Q99873. AID 652257;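 active = inhibition above about 21% made by adding two undisclosed values, limit read from the data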
MBD2 DNA inh: inhibitors of human MBD2 binding to methylated oligonucleotide; Q9UBB5; TR-FRET; inhibition, % at 4.4 µM; 0.31% of 370,000 active; AID 686964; in the data active = inhibition above about 13%
UHRF1 MBD2 ctr: UHRF1 methyl-DNA binding inhibition; UHRF1 binding to methylated oligo, TR-FRET; inhibition, % at 4.4 µM; AID 687016; 0.75% of 370,000 active; in the data active = inhibition above about 21%;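 also: UHRF1 SRA domain binding a hemimethylated CpG hairpin DNA probe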
LEDGF integ inh: blocks HIV-1 LEDGF/p75-dependent DNA integration; TR-FRET IN-LEDGF/p75 DNA integration, Eu/Cy5; inhibition, % at 3.7 µM; 0.64% of 370,000 active;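 active = inhibition above the screen-wide mean plus 3 SD, cut at about 13% in these data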;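 also: signal is the Cy5 over europium emission ratio at 671 and 618 nm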
RBBP9 inhibitor: inhibitors of human serine hydrolase RBBP9; O75884; 0.2% of 220,000 active; inhibition, % at 7.94 µM; recombinant RBBP9, FP-Rh probe fluorescence polarization;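 active = inhibition above the campaign mean of all tested compounds plus 3 SD, cut at about 14% in these data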
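system = RBBP9 protein | input = RBBP9 at 2.5 µM in dispensed solution, before mixing | measured by = fluorescence polarization (mP), excitation 525 nm, emission 598 nm | incubation = enzyme-compound preincubation 30 min, then probe labeling 45 min, 25 °C | buffer or medium = Tris-NaCl-Pluronic buffer, pH 8.0 | compound = single dose 7.94 µM | also added = FP-Rh probe, 375 nM dispensing solution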
ABHD5 PLIN5 conf: confirmation of human ABHD5-PLIN5 interaction inhibitors. inhibition, % at 4 µM. shares compounds with ABHD5 PLIN5 PPI. 67% of 2,200 active. biochemical ABHD5-PLIN5 interaction, luminescence; in the data active = inhibition above about 23%
HNF4 split-luc: active in HNF4 split-luciferase counter-screen for ABHD5-PLIN5 inhibitors; 77% of 2,200 active; HNF4 dimerization, luminescence, biochemical; shares compounds with ABHD5 PLIN5 PPI; inhibition, % at 4 µM;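 active = mean inhibition across replicate wells exceeding the computed hit threshold, cut at about 13% in these data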;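 also: light from luciferase halves that rejoin when HNF4 fusion proteins dimerize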
Of the large screens only hits and unclear results are named; the others gave an inactive call (follow-up assays come after a bar, where shown). Only some compounds are listed: those with a hit (about 3.1% of all), similar ones and a draw of the others.

CC(C)(C)c1ccc(-c2nnc(SCC(=O)c3ccc4ccccc4c3)n2-c2ccc(Cl)cc2)cc1	none (no result: ABHD5 PLIN5 PPI, RBBP9 inhibitor)
CC(=O)Nc1cccc(C(C)C2=CCCCC2)c1 (configuration not stated)	none (no result: ABHD5 PLIN5 PPI, RBBP9 inhibitor)
CCOC(=O)/C(C#N)=C/c1ccc(OC(=O)c2ccccn2)cc1	none
CC[C@H](C(=O)Nc1ccccc1N1CCCC1)c1ccccc1	none (no result: ABHD5 PLIN5 PPI, RBBP9 inhibitor)
COC[C@@H](OC(C)=O)[C@H]1OCc2ccccc2[C@@H]1/C=C/c1ccccc1	none (no result: ABHD5 PLIN5 PPI, RBBP9 inhibitor)
COc1ccc(C(=O)OCC(=O)N2CCN(S(=O)(=O)c3ccc(C)cc3)CC2)cc1[N+](=O)[O-]	ABHD5 PLIN5 PPI 86 (no result: RBBP9 inhibitor) | ABHD5 PLIN5 conf inactive | HNF4 split-luc inactive
CCc1ccc(C2NC(C(=O)O)CS2)cc1 (configuration not stated)	none (no result: ABHD5 PLIN5 PPI, PRMT1 inh, MBD2 DNA inh, UHRF1 MBD2 ctr, LEDGF integ inh)
CC[n+]1c(/C=C2\Sc3ccccc3N2C)ccc2cccc(C)c21	ABHD5 PLIN5 PPI 24 | ABHD5 PLIN5 conf 23 | HNF4 split-luc 26
COc1ccccc1C(c1c(O)nc(SC)[nH]c1=O)c1c(O)nc(SC)[nH]c1=O	ABHD5 PLIN5 PPI 24 (no result: RBBP9 inhibitor) | ABHD5 PLIN5 conf 49 | HNF4 split-luc 42
O=C(c1ccncc1)N1CC[C@H]2[C@H](CCCN2Cc2ccccc2)C1	none (no result: ABHD5 PLIN5 PPI, RBBP9 inhibitor)
Cc1ccc(S(=O)(=O)N[C@@H](Cc2ccccc2)C(=O)CCl)cc1	ABHD5 PLIN5 PPI 53 | ABHD5 PLIN5 conf 93 | HNF4 split-luc 90
COc1ccc(C2CC(=O)C(CS(=O)(=O)c3ccccc3)C(=O)C2)cc1 (configuration not stated)	ABHD5 PLIN5 PPI 42 | ABHD5 PLIN5 conf 53 | HNF4 split-luc 102
C=C1C(=O)OC2CC1C(OC(C)=O)CC(C)=CCCC(C)=CCCC2(C)O (configuration not stated)	ABHD5 PLIN5 PPI 61 (no result: RBBP9 inhibitor) | ABHD5 PLIN5 conf 83 | HNF4 split-luc 66
Cc1ccc(NC(=O)CCCCCC2NC(=O)NC2C)cc1 (configuration not stated)	none (no result: PRMT1 inh, MBD2 DNA inh, UHRF1 MBD2 ctr, LEDGF integ inh)
Cc1cc(C)nc(N2CCC(C(=O)N(C)CCc3ccccc3)CC2)n1	none (no result: ABHD5 PLIN5 PPI, RBBP9 inhibitor)
Cc1ccccc1C(=O)N[C@@H](CC(C)C)C(=O)N1CCC[C@H]1C(=O)NCc1ccccc1	none (no result: ABHD5 PLIN5 PPI, RBBP9 inhibitor)
C=C1C(=O)O[C@H]2[C@H]1[C@H](OC(=O)/C(C)=C\C)C[C@]1(CO1)[C@@H]1[C@H](OC(C)=O)C=C(C)[C@]21O	ABHD5 PLIN5 PPI 25 (no result: RBBP9 inhibitor) | ABHD5 PLIN5 conf 46 | HNF4 split-luc 40

Assay outcomes: PubChem BioAssay, The Scripps Research Institute Molecular Screening Center
